An excerpt weighted towards active compounds, which were near 3.7% of everything screened.
Kir21 inh: inhibitors of mouse Kir2.1 inward-rectifier potassium channel; Inward rectifier potassium channel 2 (Mus musculus), P35561; HEK293-Kir2.1, FluxOR thallium flux fluorescence; hits give low values; B-score at 10 µM; 310,000 tested, 0.85% active;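 active means fluorescence ratio B-score at or below minus 3 SD of library scores, with starting-brightness B-score within 2 SD, cut at about -4.2 in these data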;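 further: channel flux triggered by added potassium and thallium sulfate stimulus; B-score of peak minus minimum fluorescence over baseline after thallium stimulus; more negative B-score means stronger Kir2.1 block with less thallium influx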
KCNQ1 act: potentiators or activators of KCNQ1 channel, primary screen, cell-based, thallium flux, high-throughput | Potassium voltage-gated channel subfamily KQT member 1 (Homo sapiens), P51787 | CHO-K1 KCNQ1, thallium flux FluxOR fluorescence; hits give high values | B-score at 10 µM | 310,000 tested, 0.35% active;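 active means fluorescence ratio B-score, a plate-corrected score, at least three library SD, with initial intensity B-score within 5 SD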
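Assay system: CHO-K1 cells stably expressing KCNQ1. Medium: assay buffer for compound exposure, DMSO matched across wells. Timing: 37 °C overnight plating, 90-min dark dye load, 20-min compound pretreatment. Signal: kinetic FluxOR fluorescence, 10 s baseline plus 110 s post-stimulus.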
KCNK9 inh: KCNK9 potassium channel inhibitors, primary screen, HEK293 cells, thallium flux; AID 488922, 2010; 310,000 tested, 1.2% active; B-score at 10 µM; FluxOR thallium flux fluorescence; hits give low values;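 active means ratio B-score over 3 SD below the library mean, with starting fluorescence within 5 SD of its mean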;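 further: negative B-score means less thallium flux so channel inhibition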
Target sequence (Q9NPC2 whole entry, looked up): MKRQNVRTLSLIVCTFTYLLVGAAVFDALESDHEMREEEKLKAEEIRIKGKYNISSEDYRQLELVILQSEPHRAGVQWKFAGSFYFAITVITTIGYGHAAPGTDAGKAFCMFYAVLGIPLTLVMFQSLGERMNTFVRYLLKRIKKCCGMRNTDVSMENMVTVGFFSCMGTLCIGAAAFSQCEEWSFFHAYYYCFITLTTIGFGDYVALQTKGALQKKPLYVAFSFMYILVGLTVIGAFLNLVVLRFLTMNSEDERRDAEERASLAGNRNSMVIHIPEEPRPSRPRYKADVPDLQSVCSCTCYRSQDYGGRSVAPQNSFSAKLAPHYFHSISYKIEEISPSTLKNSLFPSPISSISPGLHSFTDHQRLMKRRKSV
KCNQ1 inh: inhibitors of human KCNQ1 channel, primary screen, cell-based, thallium flux, high-throughput; Potassium voltage-gated channel subfamily KQT member 1 (Homo sapiens), P51787; CHO-K1 KCNQ1, FluxOR thallium flux fluorescence; hits give high values; B-score at 10 µM; 310,000 tested, 1.3% active; AID 2642, 2010;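 active means compounds whose thallium flux B-score, printed positive for inhibition, exceeds three library SD while starting fluorescence stays within three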;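 further: channel opened by potassium depolarization with thallium stimulus after 20 min compound exposure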
KCNK3 inh: human KCNK3 channel inhibitors, primary screen, CHO cells, FluxOR thallium flux, B-score. 340,000 tested, 0.84% active. Potassium channel subfamily K member 3 (Homo sapiens), O14649. FluxOR fluorescence; hits give low values. B-score at 10 µM;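 active means B-score under library mean minus 4 SD, starting fluorescence ratio at most library mean plus 5 SD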;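 further: more negative B-score means stronger inhibition of thallium flux through KCNK3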
hERG rescue: hERG rescue from dofetilide block, primary screen, cell-based, CHO-hERG, FluxOR thallium flux, dofetilide IC70; Voltage-gated inwardly rectifying potassium channel KCNH2 (Homo sapiens), Q12809; dofetilide IC70 present; activation (rescue from dofetilide block), less the hit threshold, % at 10 µM; 310,000 tested, 0.51% active;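 active means activation above the mean of controls blocked by dofetilide plus 5 SD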;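 further: thallium influx through hERG after potassium depolarization seen as dye fluorescence rise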
A number is an active result; i = inactive; nt = no result shown.

SMILES	Kir21 inh	KCNQ1 act	KCNK9 inh	KCNQ1 inh	KCNK3 inh	hERG rescue
CC1C(=O)N2CCCc3cc(NS(=O)(=O)c4ccccc4)cc1c32 (configuration not stated)	i	i	i	i	i	i
CCCNC(=O)c1ccccc1NC(=O)c1ccc(CSc2ccccc2)cc1	i	i	i	6	i	i
Nc1cc(=O)[nH]c(SCc2nc3ccccc3n2Cc2ccccc2)n1	i	i	i	i	i	6.1
COc1cccc(CC(=O)Nc2nc3ccccc3[nH]2)c1	i	i	i	i	i	4.9
COc1ccc(-c2nnc(CSc3nc4ccccc4c(=O)n3CC(C)C)o2)cc1OC	i	i	i	i	-9.5	i
CS(=O)(=O)Nc1ccc(C2=NN(S(=O)(=O)c3ccccc3)C(c3cccs3)C2)cc1 (configuration not stated)	i	i	-8.07	i	i	i
CC(O)[C@H]1CC[C@H]2[C@@H]3CC[C@H]4C[C@H](O)CC[C@]4(C)[C@H]3[C@H](O)C[C@]12C (some centres not stated)	nt	nt	nt	nt	i	nt
CCN(CC(=O)Nc1c(F)cccc1F)C(=O)CSc1ccc(F)cc1	i	i	i	i	i	i
CCCN(CCC)S(=O)(=O)c1ccc2c(c1)CCCN2C(C)=O	i	i	i	i	i	i
CC(C)(C)c1cc(CCC(=O)Nc2ccncc2)cc(C(C)(C)C)c1O	i	i	i	i	i	i
COc1ccc(F)c(CN(C)CC2CCCN(CCc3ccc(F)cc3)C2)c1 (configuration not stated)	-9.8	i	i	i	i	i
FC(F)(F)c1ccc(N2CCOCC2)c(Nc2nc3ccccc3n3cnnc23)c1	i	i	-7.2	i	i	i
O=C(Nc1ccc(Cl)c(S(=O)(=O)N2CCOCC2)c1)c1ccccn1	i	i	i	i	i	i
c1ccc(-c2cn3c4c(sc3n2)CCCC4)cc1	i	i	i	i	i	i
CC(C)(C)c1ccc(OCCCNC2CCCC2)cc1	-4.26	i	i	i	i	i
CC(C)NC(=O)Nc1n[nH]c(Nc2ccc(Cl)cc2)n1	i	i	i	i	i	5.3
COc1ccc(CCNC(=O)Cn2c(=O)[nH]c3ccsc3c2=O)cc1OC	i	i	i	i	i	i
CCCCCCCNC(=O)C1(CC2CC(c3cccc(Br)c3)=NO2)CCNCC1 (configuration not stated)	-11	i	i	i	i	i
CCc1c(O)nc(SCC(=O)Nc2ccc(OC)cc2)n(C2CCCCC2)c1=O	i	i	i	i	i	i
CC1(C)Cc2c(ccc3ccccc23)C(=O)N1	i	i	i	i	i	i
CC1CN(S(=O)(=O)c2cc(C(=O)NCCCN3CCCC3=O)ccc2Cl)CC(C)O1 (configuration not stated)	nt	nt	nt	nt	i	nt
Cn1c(CNC(=O)c2ccc(Cl)cc2)nnc1SCC(=O)NC1CCCC1	i	i	i	i	i	i
O=[N+]([O-])c1cccnc1N1CCN(c2ccc(F)cc2)CC1	i	i	i	i	i	i
CCCN(CCC)C(=O)Cc1coc2ccc3ccccc3c12	-4.5	i	i	i	i	i
O=C(OCC(=O)N1CCN(c2ccccc2)CC1)c1cnc(Cl)c(Cl)c1	i	i	i	i	nt	9.4
COc1cccc(C(=O)Nc2ccc(-c3nc4ccccc4o3)c(O)c2)c1	i	i	i	i	i	i
COc1ccc(S(=O)(=O)Nc2c(C)ccc3nsnc23)cc1OC	-5.1	i	i	i	i	i
Cc1ccc(C(=O)N2CC(=O)NC(=O)C2)cc1	i	i	i	i	i	5.3
CCN(CC)CCNC(Cc1ccccc1)c1cccc(OC)c1 (configuration not stated)	nt	nt	nt	nt	i	nt

Assay outcomes from PubChem BioAssay.
